Measured values as given in PMC9977181 (Science Advances, 2023).
Blank lines part the entries; values can stand above or below the compound they belong to.

Assays:
ATM [1] = target: T1, ATM (Homo sapiens, UniProt Q13315); experiment: ATM-SPARK reporter imaging in living HEK293 cells, ATM activated by etoposide; format: cell-based
HeLa cells = experiment: HeLa cell growth assay; format: cell-based, human
ATM [2] = target: T1, ATM; experiment: ATM-SPARK activation by DNA-damaging drugs in U87 cells; format: cell-based
ATM [3] = target: T1, ATM; format: cell-based; conditions: HEK293 cells preincubated with NCS
ATM [4] = target: T1, ATM; experiment: Western blot of phosphorylated ATM; format: cell-based
Summary of the method: (§1)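 HEK293 cells were pretreated 1 h with a test compound titration starting at 1 μM, then given NCS (500 ng/ml) for 1 h. Lysates were resolved on 4–12% bis-tris gels, probed with primary antibodies (1:1000) and HRP secondaries, and detected by ECL on film. The phospho/total band ratio was normalized to DMSO-treated cells. IC50 was obtained by nonlinear fit.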

ATM [5] = target: T1, ATM; experiment: ATM-SPARK ATM activity in HeLa or T98G cancer cells preincubated with inhibitor; format: cell-based; conditions: HeLa and T98G cells, ATM activated using etoposide
DNA-PK = DNA-PK (Homo sapiens, UniProt P78527); experiment: Western blot of phosphorylated DNA-PK; format: cell-based; conditions: HEK293 cells, NCS-induced DNA damage
Summary of the method: as §1

[6] = system: ATM-deficient MDA-MB-231 cells; experiment: Growth inhibition with NCS in ATM-deficient MDA-MB-231 cells; format: cell-based, human; conditions: ATM-deficient cell line
ATR = ATR (Homo sapiens, UniProt Q13535); experiment: Western blot of phosphorylated ATR; format: cell-based; conditions: HEK293 cells, NCS-induced DNA damage
Summary of the method: as §1

T1 sequence (Q13315 whole entry): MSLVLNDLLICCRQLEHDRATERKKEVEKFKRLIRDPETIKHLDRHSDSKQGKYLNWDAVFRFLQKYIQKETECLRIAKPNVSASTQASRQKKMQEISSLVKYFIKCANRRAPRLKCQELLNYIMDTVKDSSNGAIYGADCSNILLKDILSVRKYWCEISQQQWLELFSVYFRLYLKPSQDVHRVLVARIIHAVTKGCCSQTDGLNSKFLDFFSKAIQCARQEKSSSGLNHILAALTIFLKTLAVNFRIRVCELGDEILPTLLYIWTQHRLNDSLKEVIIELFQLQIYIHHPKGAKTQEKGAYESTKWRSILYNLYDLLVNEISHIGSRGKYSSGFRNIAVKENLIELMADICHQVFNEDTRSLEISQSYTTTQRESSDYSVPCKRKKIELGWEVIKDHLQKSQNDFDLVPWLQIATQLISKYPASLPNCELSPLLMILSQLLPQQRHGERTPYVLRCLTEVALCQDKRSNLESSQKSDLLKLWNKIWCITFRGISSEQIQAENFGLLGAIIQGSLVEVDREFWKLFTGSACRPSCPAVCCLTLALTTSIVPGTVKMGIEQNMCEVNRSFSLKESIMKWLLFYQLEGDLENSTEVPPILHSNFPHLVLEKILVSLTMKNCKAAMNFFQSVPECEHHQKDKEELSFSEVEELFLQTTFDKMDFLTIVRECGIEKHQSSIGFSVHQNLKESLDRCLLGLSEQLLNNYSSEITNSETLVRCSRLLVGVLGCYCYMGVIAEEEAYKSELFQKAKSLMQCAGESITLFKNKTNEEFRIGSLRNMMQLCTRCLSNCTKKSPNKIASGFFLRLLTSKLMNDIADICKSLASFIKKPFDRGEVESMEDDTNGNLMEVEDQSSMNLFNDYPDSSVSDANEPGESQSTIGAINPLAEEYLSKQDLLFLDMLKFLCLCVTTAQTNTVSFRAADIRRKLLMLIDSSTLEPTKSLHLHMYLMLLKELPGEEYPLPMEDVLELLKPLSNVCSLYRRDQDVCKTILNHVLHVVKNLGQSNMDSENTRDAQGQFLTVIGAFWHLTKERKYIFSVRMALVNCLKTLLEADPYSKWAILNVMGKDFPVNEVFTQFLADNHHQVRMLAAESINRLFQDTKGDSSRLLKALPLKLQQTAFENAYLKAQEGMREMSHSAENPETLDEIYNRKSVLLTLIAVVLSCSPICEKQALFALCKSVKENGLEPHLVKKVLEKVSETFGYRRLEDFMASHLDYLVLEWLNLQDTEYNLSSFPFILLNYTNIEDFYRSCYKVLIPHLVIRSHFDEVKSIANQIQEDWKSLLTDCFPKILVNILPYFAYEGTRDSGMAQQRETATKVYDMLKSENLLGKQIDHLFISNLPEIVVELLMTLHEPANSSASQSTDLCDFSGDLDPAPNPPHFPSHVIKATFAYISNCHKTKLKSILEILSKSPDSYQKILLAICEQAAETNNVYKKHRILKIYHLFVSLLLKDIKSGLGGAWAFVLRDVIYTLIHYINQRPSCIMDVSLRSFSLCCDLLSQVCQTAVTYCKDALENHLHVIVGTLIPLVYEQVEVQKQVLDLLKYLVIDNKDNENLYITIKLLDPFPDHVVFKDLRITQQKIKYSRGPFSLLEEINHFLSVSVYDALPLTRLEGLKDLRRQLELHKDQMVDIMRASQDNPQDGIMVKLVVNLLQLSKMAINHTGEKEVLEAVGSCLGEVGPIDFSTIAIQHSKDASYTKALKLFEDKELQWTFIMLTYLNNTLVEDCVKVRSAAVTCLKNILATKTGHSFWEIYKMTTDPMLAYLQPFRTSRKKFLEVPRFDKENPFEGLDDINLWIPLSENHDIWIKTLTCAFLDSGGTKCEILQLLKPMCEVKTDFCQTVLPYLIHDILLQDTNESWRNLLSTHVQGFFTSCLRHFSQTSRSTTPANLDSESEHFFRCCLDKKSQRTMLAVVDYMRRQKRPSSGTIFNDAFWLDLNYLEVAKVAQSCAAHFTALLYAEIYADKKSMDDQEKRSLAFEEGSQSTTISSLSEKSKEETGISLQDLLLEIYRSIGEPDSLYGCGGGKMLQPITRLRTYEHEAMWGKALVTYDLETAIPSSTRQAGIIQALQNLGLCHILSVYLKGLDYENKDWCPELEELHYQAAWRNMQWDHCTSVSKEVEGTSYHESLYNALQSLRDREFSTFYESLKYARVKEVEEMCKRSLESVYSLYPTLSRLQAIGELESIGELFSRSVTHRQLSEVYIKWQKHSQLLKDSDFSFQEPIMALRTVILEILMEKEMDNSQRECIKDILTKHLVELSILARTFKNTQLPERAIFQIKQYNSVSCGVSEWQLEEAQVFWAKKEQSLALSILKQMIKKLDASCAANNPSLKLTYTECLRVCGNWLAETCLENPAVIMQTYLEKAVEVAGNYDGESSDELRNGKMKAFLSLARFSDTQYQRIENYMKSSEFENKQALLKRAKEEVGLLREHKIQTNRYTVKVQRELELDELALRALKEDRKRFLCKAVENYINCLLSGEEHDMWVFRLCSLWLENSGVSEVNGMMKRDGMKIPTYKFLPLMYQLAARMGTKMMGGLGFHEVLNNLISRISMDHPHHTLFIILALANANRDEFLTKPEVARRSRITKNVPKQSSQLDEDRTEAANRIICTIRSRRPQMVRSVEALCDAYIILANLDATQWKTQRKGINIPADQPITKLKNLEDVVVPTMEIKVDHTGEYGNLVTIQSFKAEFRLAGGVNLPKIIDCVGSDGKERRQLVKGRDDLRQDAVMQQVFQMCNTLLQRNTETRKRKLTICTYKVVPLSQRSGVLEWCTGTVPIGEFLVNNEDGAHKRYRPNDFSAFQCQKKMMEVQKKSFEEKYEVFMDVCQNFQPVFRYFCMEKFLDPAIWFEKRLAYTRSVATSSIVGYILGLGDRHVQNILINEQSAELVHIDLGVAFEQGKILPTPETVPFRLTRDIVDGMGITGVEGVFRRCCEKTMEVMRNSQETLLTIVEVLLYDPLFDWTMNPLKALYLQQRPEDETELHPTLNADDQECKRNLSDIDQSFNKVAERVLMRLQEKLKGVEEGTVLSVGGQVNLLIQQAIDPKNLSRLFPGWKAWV

Compound: O=C1NC(=O)/C(=C\c2ccc3nccnc3c2)S1 [AS605240]
ATM activity in inhibitor-incubated cells (ATM-SPARK signal), screening (ATM [1]; 1 μM compound): blocked ATM

Compound: neocarzinostatin [NCS]
inhibition of cancer cell proliferation by NCS itself (HeLa cells; NCS 180 ng/ml, 3 days): ~ 35%

Compound: CC[C@@]1(O)C(=O)OCc2c1cc1n(c2=O)Cc2cc3ccccc3nc2-1 [camptothecin]
activation of ATM (ATM-SPARK signal) (ATM [2]): failed to activate ATM

Second part, led by results:

half-time of ATM-SPARK droplet disassembly (ATM [3]): ~ 1.5 min
time to disassembly of ATM-SPARK reporter droplets after inhibitor addition (ATM [3]): ≤ 4 min
Compound: O=c1cc(-c2cccc3c2Sc2ccccc2S3)oc(N2CCOCC2)c1 [KU-55933]

inhibitory activity against ATM (ATM-SPARK signal) (ATM [1]): no activity against ATM
Compound: CN1CCN(c2ccc(-n3cc(-c4ccncc4OCC4CCNCC4)cn3)cc2)CC1 [MELK-8A]

IC50 (ATM [4]): 3.1 ± 0.8 nM
activity against ATM in cancer cells (ATM-SPARK) (ATM [5]): potent activity against ATM
Compound: COc1ccc(-c2ccc3ncc4c(c3c2)n(-c2ccc(N3CCNCC3)c(C(F)(F)F)c2)c(=O)n4C)cn1 [BGT226]
fold lower activity against DNA-PK than against ATM (DNA-PK): 30 fold
sensitization of growth inhibition in response to NCS treatment (HeLa cells; NCS + 4 nM or 11 nM inhibitor (fig. S26)): sensitizes
effect in growth inhibition when combined with NCS [6]: lost
inhibition of ATR (pATR 1989 Western blot) (ATR): no inhibitory activity
